Bioassay records deposited in PubChem BioAssay by The Scripps Research Institute Molecular Screening Center.
LEDGF integ inh = blockers of LEDGF/p75-dependent integrase strand transfer – biochemical, TR-FRET, high throughput, primary screen | inhibition, % at 3.7 µM | hit rate 0.64% among 370,000 | TR-FRET IN-LEDGF/p75 DNA integration, Eu/Cy5;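 active means inhibition above the screen-wide mean plus 3 SD, cut at about 13% in these data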;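 further: signal is the Cy5 over europium emission ratio at 671 and 618 nm; 0% = plate median of compound wells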
MBD2 DNA inh = inhibitors of MBD2 binding to methylated DNA, primary screen, biochemical, TR-FRET, DNA-binding domain, human; hit rate 0.31% among 370,000; MBD2 binding to methylated oligonucleotide; inhibition, % at 4.4 µM; AID 686964, 2013; in the data active means inhibition above about 13%
RBBP9 inh = human RBBP9 inhibitors, primary screen, biochemical, fluorescence polarization, FP-Rh probe, HTS; Serine hydrolase RBBP9 (Homo sapiens), O75884; recombinant RBBP9; inhibition, % at 7.94 µM; hit rate 0.2% among 220,000; AID 1515, 2009;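 active means inhibition above the campaign mean of all tested compounds plus 3 SD, cut at about 14% in these data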;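 further: plate controls were DMSO wells with RBBP9 for no effect and wells lacking RBBP9 protein for full effect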
Target sequence (O75884 whole entry, looked up): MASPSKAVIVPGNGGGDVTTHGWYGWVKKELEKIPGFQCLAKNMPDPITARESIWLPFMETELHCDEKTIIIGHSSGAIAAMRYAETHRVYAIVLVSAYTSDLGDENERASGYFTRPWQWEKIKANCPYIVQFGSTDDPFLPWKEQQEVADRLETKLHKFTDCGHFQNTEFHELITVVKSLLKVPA
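Measured by – fluorescence polarization · Test system – RBBP9 protein · Input – 2.5 µM RBBP9 dispensing solution, before mixing · Measure – percent inhibition from mP, scaled between DMSO and no-protein wells · Benchmarks – DMSO-treated enzyme wells and wells lacking RBBP9 · Times – preincubation 30 min plus labeling 45 min at 25 °C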
UHRF1 binding = UHRF1 methylated DNA binding inhibitors, primary screen, counter-screen for MBD2 inhibitor project, biochemical, TR-FRET, human UHRF1, single concentration; UHRF1 binding to methylated oligo; inhibition, % at 4.4 µM; hit rate 0.75% among 370,000; E3 ubiquitin-protein ligase UHRF1 (Homo sapiens), Q96T88; AID 687016, 2013; in the data active means inhibition above about 21%;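 further: UHRF1 SRA domain binding a hemimethylated CpG hairpin DNA probe; 0% = median of test compound wells and 100% = reference inhibitor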
ABHD5 PLIN5 PPI = ABHD5-PLIN5 interaction inhibitors, primary screen, cell lysate, split luciferase complementation, luminescence. Split G. princeps luciferase complementation, 4 h. inhibition, % at 4 µM. hit rate 0.78% among 360,000;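 active means inhibition above the mean inhibition across every tested compound plus 3 SD, cut at about 22% in these data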;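 further: 0% = DMSO only wells and the 100% control is not disclosed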
PRMT1 FP inh = PRMT1 methyltransferase inhibitors, primary screen, biochemical, fluorescence polarization; inhibition, % at 2.79 µM; recombinant PRMT1, activity-based probe fluorescence polarization; hit rate 1.3% among 370,000; Protein arginine N-methyltransferase 1 (Homo sapiens), Q99873;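 active means inhibition above about 21% made by adding two undisclosed values, limit read from the data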
Target sequence (Q99873 whole entry, looked up): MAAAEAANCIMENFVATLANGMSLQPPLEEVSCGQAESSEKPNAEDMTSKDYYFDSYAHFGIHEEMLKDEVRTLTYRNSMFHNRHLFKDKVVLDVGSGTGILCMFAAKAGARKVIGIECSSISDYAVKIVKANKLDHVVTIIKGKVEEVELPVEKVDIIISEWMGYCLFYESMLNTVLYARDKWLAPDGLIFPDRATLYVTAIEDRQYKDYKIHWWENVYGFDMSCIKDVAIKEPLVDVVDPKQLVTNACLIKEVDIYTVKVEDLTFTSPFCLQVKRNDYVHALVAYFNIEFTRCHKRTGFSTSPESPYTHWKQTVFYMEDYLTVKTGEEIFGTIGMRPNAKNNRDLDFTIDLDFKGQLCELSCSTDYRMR
An asterisk follows results filed as active; · = not tested or not shown. An excerpt weighted towards active compounds, which were near 3.1% of everything screened.

SMILES	LEDGF integ inh	MBD2 DNA inh	RBBP9 inh	UHRF1 binding	ABHD5 PLIN5 PPI	PRMT1 FP inh
CC(C)C[C@H]1COc2cccc(F)c2S(=O)(=O)N1Cc1cn(Cc2ccc(C(F)(F)F)cc2)nn1	-4	-3	·	0	·	0
Cc1cc(O)c(C=O)c2c1C(=O)Oc1c(CO)c(O)c3c(c1O2)C(O)OC3=O (configuration not stated)	·	·	32*	·	73*	·
CCS(=O)(=O)c1ccc2oc(SCC(=O)NCCc3ccc(OC)cc3)nc2c1	-5	0	-4	29*	-8	8
N#Cc1ccc(/C=C2\CC3(OC(=O)c4ccc(Cl)cc4)CCCN2C3)cc1 (configuration not stated)	1	-7	·	-3	·	-5
O=S1(=O)c2ccc(Br)cc2OC[C@@H](Cc2ccccc2)N1Cc1cn(Cc2ccc(Cl)cc2)nn1	0	-6	·	3	·	2
Cc1ccc([C@H]2C(C#N)=C(N)Oc3cc(C)oc(=O)c32)o1	9	1	4	0	10	22*
COc1ccc(/C(O)=C2/C(=O)C(=O)N(Cc3ccco3)C2c2cccs2)cc1 (configuration not stated)	7	-8	-9	-5	20	24*
CC1CCC2(CC1)CCC2NCc1ccc(Cl)c(Cl)c1 (configuration not stated)	-2	4	·	2	·	0
O=C(NCCN1CCC(Cc2ccccc2)CC1)C1CCCN(S(=O)(=O)c2ccccc2[N+](=O)[O-])C1 (configuration not stated)	0	4	·	1	·	3
CCc1noc(C)c1C(=O)NNC(=O)c1nn(C)c(=O)c2ccccc12	-5	2	·	30*	0	0
O=C(Nc1ccncc1)C1(c2ccccc2)CCCC1	-1	-3	-7	1	-5	-1
CCCCn1c(N)c(N(CC(C)C)C(=O)c2cc(-c3ccc(OC)cc3)nc3ccccc23)c(=O)[nH]c1=O	1	7	·	4	1	-1
COc1cc(C2C(C#N)=C(N)N(c3cccnc3)C3=C2C(=O)CCC3)ccc1O (configuration not stated)	0	7	-3	0	-12	7
CCCCN(C(=O)c1cc(-c2ccc(F)cc2)nc2ccccc12)c1c(N)n(CCCC)c(=O)[nH]c1=O	-1	-6	·	-2	-4	4
COc1cc(C)ccc1OCc1cc(C(=O)N(C)CCCN2CCOCC2)no1	0	-5	·	0	6	-3
CC(=O)c1c(C)[nH]c(C(=O)OCc2nnc(-c3ccc([N+](=O)[O-])cc3)o2)c1C	0	-2	·	0	11	24*
COC(=O)[C@]12C[C@H](CC(=O)N3CCCC3)C(=O)N(Cc3ccccc3)C1=C[C@H](C(C)C)O[C@@H]2C1CC1	3	0	·	1	·	-2
COCc1[nH]nc2c1C(c1ccccc1)NC2=O (configuration not stated)	-3	4	·	2	·	0
COc1ccc(CCNCC(=O)Nc2c(C)cc(C)cc2C)cc1OC	0	4	·	21*	-2	0
COC(=O)c1ccccc1NC(=O)CN1C(=O)CSC1=O	0	3	-8	0	-2	0
CC(C)(C)c1ccc(S(=O)(=O)N2CCC(c3cn4ccccc4n3)CC2)cc1	1	-2	·	-2	·	-1
NC(=O)C1CCN(C(=O)COc2cccc3ccccc23)CC1	-3	-2	-1	40*	7	-4
COc1ccc(CCC(=O)Nc2ccc(N3CCOCC3)cc2)cc1	4	13	-2	31*	-4	0
CC1=C(C#N)C(=O)NC(=O)/C1=C/c1ccc(-c2ccc(S(N)(=O)=O)cc2)o1	1	21*	0	1	0	13
O=C(c1cncc(Br)c1)N1CCN(S(=O)(=O)c2ccc3ccccc3c2)CC1	23*	-1	·	4	0	2
SMILES	LEDGF integ inh	MBD2 DNA inh	RBBP9 inh	UHRF1 binding	ABHD5 PLIN5 PPI	PRMT1 FP inh
Cn1cnnc1SCC(=O)c1cc2ccccc2o1	2	4	-7	2	-2	-2
O=C(O)C1=NN(c2cc(Cl)c(S(=O)(=O)O)cc2Cl)C(=O)C1	11	7	·	31*	6	6
CN(C)C=Nc1nc2c(Br)ccc(Br)c2cc1C(=O)NCC(C)(C)C	1	1	·	-2	·	0
O=C(/C=C(\Nc1ccc(Br)c(F)c1)c1ccccc1)c1ccccc1	-2	-1	·	8	·	-1
Clc1ccc2c(c1)C(N1CCNCC1)Cc1ccccc1S2 (configuration not stated)	·	·	-13	·	33*	·
Cc1ccc(Nc2n[nH]c(=S)s2)cc1	-2	5	·	0	-16	14
O=C(CSc1nnc(SCc2cccc3ccccc23)s1)Nc1ccccc1-c1ccccc1	-1	-4	·	-1	·	-2
CC(C)OCCCNC(=S)NNC(=O)C(c1ccccc1)c1ccccc1	-3	2	-5	22*	-7	4
COc1ccc(OCc2nnc(SCC(=O)N(C)Cc3ccccc3)n2N)cc1	0	3	-8	4	1	21*
CCCc1nc2c(C)cc(Br)cn2c1Cc1ccccc1OC	0	9	·	22*	·	4
O=C(/C=C/c1ccco1)NC(=S)Nc1ccccc1	1	1	·	9	9	23*
COc1ccc(CCNCC(O)Cn2c3ccccc3c3ccccc32)cc1OC (configuration not stated)	6	-6	-6	-1	22*	-3
O=C1C(C2=C(O)c3ccccc3C2=O)=Nc2ccccc21	1	-21	4	-12	-22	21*
CC1(C)CC(=O)C=C(c2ccccc2-c2ccc3c(c2)OCO3)C1=O	-1	-5	·	0	·	1
COc1ccccc1OCCSc1nc2ccccc2n1CCC(=O)O	8	11	·	34*	4	5
COc1cccc2sc3ccc(NCCC4CCCN4C)cc3c(=O)c12 (configuration not stated)	-2	-6	·	-17	2	5
CCOC(=O)CC[C@H](NC(=O)[C@@H]1CC=C[C@@H]2CCN(Cc3ccc(Cl)cc3)C(=O)[C@@H]21)C(=O)OCC	3	5	·	3	·	3
CCOC(=O)CC[C@@H]1CC[C@]2(CCCN(C(=O)C3CCCC3)C2)O1	-4	1	·	1	·	-1
CCCCN1CN2Cc3cc(F)ccc3C2CS1(=O)=O (configuration not stated)	-5	-6	·	-4	·	-1
